# Ends that are not written are not given here.
# Key:
# [1] = tested on: Metalloprotease (type IV) collagenase from C. histolyticume; assay: Kinetics of Pep-NC cleavage by collagenase; assay type: in vitro ADME; conditions: GPC; for change of molecular weight after incubation with collagenase: collagenase 30 units·mL–1, 24 h
# In short: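 Polymer at 5 mg·mL–1 in PBS pH 7.4 with 0.9 mM CaCl2 and 0.02% NaN3, held 3 h at 4 °C, then 37 °C. l-Pep-NC incubated with or without type IV collagenase (0.5 units·mL–1); d-Pep-NC with 30 units·mL–1 for 24 h. Timed l-Pep-NC aliquots quenched 1 h with 0.1 M EDTA, dialysed, lyophilised. Mn by GPC (DMF/10 mM LiCl, 65 °C, RI detection, PEG standards).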
# Dynamic light scattering = assay type: physicochemical; conditions: DLS, 1 mg·mL–1 in PBS pH 7.4, 37 °C, 173° angle; micelles as prepared
# [2] = Determination of cloud points of polymers; assay type: physicochemical; conditions: in PBS; refers to Table 1
# [3] = 37 °C, 5 mg·mL–1 polymer in PBS pH 7.4 with 0.9 mM CaCl2
Sequence,"change of molecular weight after incubation with collagenase [1, 3]","change of molecular weight in the absence of the enzyme ([1]; 24 h, 37 °C, PBS pH 7.4)","time for cleavage of the peptide block ([1]; collagenase 0.5 units·mL–1, 37 °C, 5 mg·mL–1 polymer in PBS pH 7.4 with 0.9 mM CaCl2) [min]",Z-average diameter (Dynamic light scattering) [nm],LCST [2] [°C]
"KGPQGIFGQK [D-Pep-NC, (NIPAM-co-HPMA-Cys)-PEG-D-Peptide-PEG-P(NIPAM-co-HPMA-Cys)]",did not change,,,,
"KGPQGIFGQK [L-Pep-NC, P(NIPAM-co-HPMA-Cys)-PEG-peptide-PEG-P(NIPAM-co-HPMA-Cys)]",reduced to half its original molecular weight,No change in the molecular weight,160,,
"KGPQGIFGQK [Pep-NC, P(NIPAM-co-HPMA-Cys)-PEG-peptide-PEG-P(NIPAM-co-HPMA-Cys)]",,,,87 ± 1,~31
